Source: ChEMBL document CHEMBL5058577, “EUbOPEN Chemogenomics Library 2 (Multiplex)” (2022)

Tested on: Fibroblast
Test: Multiplex assay against human fibroblast
Type: toxicity, cell-based
Outline: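 Live cells were stained at seeding with Hoechst33342, BioTracker Green Microtubule Cytoskeleton Dye, MitoTracker Red and Annexin V Alexa Fluor 680. Following compound addition, they were imaged on a CQ1 microscope at 37°C and 5% CO2 and gated by CellPathfinder machine learning into Hoechst high-intensity objects or normal cells, with normal cells split into healthy, pyknosed or fragmented nuclei and pyknosed cells into mitotic or apoptotic. Tubulin, mitochondrial-mass and membrane-permeability phenotypes are per cents of healthy-nucleus cells.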

[1] = 12 h, 1 µM, compound concentration 1 uM, replicate 1
[2] = 12 h, 1 µM, compound concentration 1 uM, replicate 2
[3] = 12 h, 10 µM, compound concentration 10 uM, replicate 1
[4] = 12 h, 10 µM, compound concentration 10 uM, replicate 2
[5] = 24 h, 1 µM, compound concentration 1 uM, replicate 1
[6] = 24 h, 1 µM, compound concentration 1 uM, replicate 2
[7] = 24 h, 10 µM, compound concentration 10 uM, replicate 1
[8] = 24 h, 10 µM, compound concentration 10 uM, replicate 2
[9] = 48 h, 1 µM, compound concentration 1 uM, replicate 1
[10] = 48 h, 1 µM, compound concentration 1 uM, replicate 2
[11] = 48 h, 10 µM, compound concentration 10 uM, replicate 1
[12] = 48 h, 10 µM, compound concentration 10 uM, replicate 2

CC(C)COc1ccc(CNC(=O)N(Cc2ccc(F)cc2)C2CCN(C)CC2)cc1 [PIMAVANSERIN]
Population Apoptotic (%) [1]: 65% | Population Fragmented Nuclei (%) [1]: 24% | Population Healthy Nuclei (%) [1]: 62% | Population Hoechst High Intensity Objects (%) [1]: 0% | Population Membrane Permeable-Phenotype (%) [1]: 0% | Population Mitochondria Different-Phenotype (%) [1]: 12% | Population Mitotic Cells (%) [1]: 34% | Population Normal (%) [1]: 100% | Population Pyknosed Nuclei (%) [1]: 12% | Population Tubulin-Different-Phenotype (%) [1]: 35% | Total Cell Count [1]: 179 | Population Apoptotic (%) [2]: 61% | Population Fragmented Nuclei (%) [2]: 40% | Population Healthy Nuclei (%) [2]: 42% | Population Hoechst High Intensity Objects (%) [2]: 1% | Population Membrane Permeable-Phenotype (%) [2]: 7% | Population Mitochondria Different-Phenotype (%) [2]: 4% | Population Mitotic Cells (%) [2]: 38% | Population Normal (%) [2]: 98% | Population Pyknosed Nuclei (%) [2]: 16% | Population Tubulin-Different-Phenotype (%) [2]: 82% | Total Cell Count [2]: 160 | Population Apoptotic (%) [3]: 56% | Population Fragmented Nuclei (%) [3]: 18% | Population Healthy Nuclei (%) [3]: 65% | Population Hoechst High Intensity Objects (%) [3]: 1% | Population Membrane Permeable-Phenotype (%) [3]: 0% | Population Mitochondria Different-Phenotype (%) [3]: 42% | Population Mitotic Cells (%) [3]: 43% | Population Normal (%) [3]: 98% | Population Pyknosed Nuclei (%) [3]: 16% | Population Tubulin-Different-Phenotype (%) [3]: 93% | Total Cell Count [3]: 185 | Population Apoptotic (%) [4]: 51% | Population Fragmented Nuclei (%) [4]: 31% | Population Healthy Nuclei (%) [4]: 42% | Population Hoechst High Intensity Objects (%) [4]: 4% | Population Membrane Permeable-Phenotype (%) [4]: 2% | Population Mitochondria Different-Phenotype (%) [4]: 32% | Population Mitotic Cells (%) [4]: 48% | Population Normal (%) [4]: 95% | Population Pyknosed Nuclei (%) [4]: 26% | Population Tubulin-Different-Phenotype (%) [4]: 81% | Population Apoptotic (%) [5]: 60% | Population Fragmented Nuclei (%) [5]: 21% | Population Healthy Nuclei (%) [5]: 65% | Population Hoechst High Intensity Objects (%) [5]: 2% | Population Membrane Permeable-Phenotype (%) [5]: 1% | Population Mitochondria Different-Phenotype (%) [5]: 5% | Population Mitotic Cells (%) [5]: 39% | Population Normal (%) [5]: 97% | Population Pyknosed Nuclei (%) [5]: 12% | Population Tubulin-Different-Phenotype (%) [5]: 47% | Total Cell Count [5]: 186 | Population Apoptotic (%) [6]: 52% | Population Fragmented Nuclei (%) [6]: 39% | Population Healthy Nuclei (%) [6]: 46% | Population Membrane Permeable-Phenotype (%) [6]: 4% | Population Mitochondria Different-Phenotype (%) [6]: 9% | Population Mitotic Cells (%) [6]: 47% | Population Pyknosed Nuclei (%) [6]: 13% | Population Tubulin-Different-Phenotype (%) [6]: 76% | Total Cell Count [6]: 157 | Population Apoptotic (%) [7]: 83% | Population Fragmented Nuclei (%) [7]: 13% | Population Healthy Nuclei (%) [7]: 67% | Population Hoechst High Intensity Objects (%) [7]: 4% | Population Membrane Permeable-Phenotype (%) [7]: 0% | Population Mitochondria Different-Phenotype (%) [7]: 41% | Population Mitotic Cells (%) [7]: 16% | Population Normal (%) [7]: 95% | Population Pyknosed Nuclei (%) [7]: 18% | Population Tubulin-Different-Phenotype (%) [7]: 92% | Total Cell Count [7]: 170 | Population Apoptotic (%) [8]: 69% | Population Fragmented Nuclei (%) [8]: 27% | Population Healthy Nuclei (%) [8]: 50% | Population Hoechst High Intensity Objects (%) [8]: 8% | Population Membrane Permeable-Phenotype (%) [8]: 3% | Population Mitochondria Different-Phenotype (%) [8]: 38% | Population Mitotic Cells (%) [8]: 30% | Population Normal (%) [8]: 91% | Population Pyknosed Nuclei (%) [8]: 21% | Population Tubulin-Different-Phenotype (%) [8]: 96% | Total Cell Count [8]: 167 | Population Apoptotic (%) [9]: 88% | Population Fragmented Nuclei (%) [9]: 27% | Population Healthy Nuclei (%) [9]: 62% | Population Hoechst High Intensity Objects (%) [9]: 3% | Population Membrane Permeable-Phenotype (%) [9]: 1% | Population Mitochondria Different-Phenotype (%) [9]: 3% | Population Mitotic Cells (%) [9]: 11% | Population Normal (%) [9]: 96% | Population Pyknosed Nuclei (%) [9]: 9% | Population Tubulin-Different-Phenotype (%) [9]: 45% | Total Cell Count [9]: 204 | Population Apoptotic (%) [10]: 52% | Population Fragmented Nuclei (%) [10]: 44% | Population Healthy Nuclei (%) [10]: 44% | Population Hoechst High Intensity Objects (%) [10]: 5% | Population Membrane Permeable-Phenotype (%) [10]: 4% | Population Mitochondria Different-Phenotype (%) [10]: 12% | Population Mitotic Cells (%) [10]: 47% | Population Normal (%) [10]: 94% | Population Pyknosed Nuclei (%) [10]: 10% | Population Tubulin-Different-Phenotype (%) [10]: 64% | Total Cell Count [10]: 167 | Population Apoptotic (%) [11]: 92% | Population Fragmented Nuclei (%) [11]: 15% | Population Healthy Nuclei (%) [11]: 67% | Population Hoechst High Intensity Objects (%) [11]: 12% | Population Membrane Permeable-Phenotype (%) [11]: 0% | Population Mitochondria Different-Phenotype (%) [11]: 44% | Population Mitotic Cells (%) [11]: 8% | Population Normal (%) [11]: 87% | Population Pyknosed Nuclei (%) [11]: 17% | Population Tubulin-Different-Phenotype (%) [11]: 91% | Total Cell Count [11]: 163 | Population Apoptotic (%) [12]: 75% | Population Fragmented Nuclei (%) [12]: 30% | Population Healthy Nuclei (%) [12]: 53% | Population Hoechst High Intensity Objects (%) [12]: 6% | Population Membrane Permeable-Phenotype (%) [12]: 3% | Population Mitochondria Different-Phenotype (%) [12]: 41% | Population Mitotic Cells (%) [12]: 25% | Population Normal (%) [12]: 93% | Population Pyknosed Nuclei (%) [12]: 16% | Population Tubulin-Different-Phenotype (%) [12]: 92% | Total Cell Count [12]: 159
